Screening results from PubChem BioAssay.
Cl transport mod: KCC2 cotransporter modulators, thallium flux, primary screen, cell-based, HEK293 KCC2, FluoZin-2 fluorescence, MLSMR; Solute carrier family 12 member 5 (Homo sapiens), Q9H2X9; KCC2 cells, thallium flux FluoZin-2 fluorescence; B-score of Tl+ flux slope (higher = more flux/activation; lower = inhibition) at 10 µM; actives 2.2% (n = 190,000);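 active means thallium flux slope and its plate-corrected score both differing from the plate sample mean at a set confidence after two filtering rounds, in either direction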;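 further: slope of fluorescence scaled to starting intensity during 10 to 20 s after thallium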
RBBP9 inhibitor: human RBBP9 inhibitors, primary screen, biochemical, fluorescence polarization, FP-Rh probe, HTS; Serine hydrolase RBBP9 (Homo sapiens), O75884; recombinant RBBP9; inhibition, % at 7.94 µM; actives 0.2% (n = 220,000);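 active means inhibition above the campaign mean of all tested compounds plus 3 SD, cut at about 14% in these data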
Target sequence (O75884 whole entry, looked up): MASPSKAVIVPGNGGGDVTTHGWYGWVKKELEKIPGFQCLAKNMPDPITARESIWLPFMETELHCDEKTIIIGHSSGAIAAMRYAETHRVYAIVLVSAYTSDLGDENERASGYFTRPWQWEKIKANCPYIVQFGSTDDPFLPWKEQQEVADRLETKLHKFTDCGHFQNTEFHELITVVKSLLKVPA
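Assay system: recombinant human RBBP9; Reagent: Serine-hydrolase probe FP-Rh, 375 nM pre-mixing; Doses: 7.94 µM single dose, 0.794% DMSO; Incubation: 30 min then 45 min, 25 °C; Detection: fluorescence polarization (mP), excitation 525 nm, emission 598 nm; Evaluation: percent inhibition from mP, scaled between DMSO and no-protein wells.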
NCF1 inh: p47phox/p22phox peptide binding inhibitors, primary screen, biochemical, uHTS, NADPH oxidase regulatory subunit; Neutrophil cytosol factor 1 (Homo sapiens), P14598; fluorescence polarization, 2 h; inhibition, % at 24.7 µM; actives 0.53% (n = 220,000); AID 1274, 2008;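 active means inhibition above about 30%, limit read from the data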
WT yeast gro inh: growth inhibition of WT strain, primary screen, mitochondrial fusion inhibitor project, WT and mutant strains, chemical genetic; AID 1362, 2008; mitochondrial fusion phenotypic screen; inhibition, % at 10 µM; actives 2.1% (n = 190,000); in the data active means inhibition above about 58%; tested in S. cerevisiae
14-3-3 Bad PPI: inhibitors of 14-3-3 zeta/Bad binding, primary screen, biochemical, TR-FRET, bovine 14-3-3 zeta; AID 781, 2007; TR-FRET 14-3-3zeta/Dy647-pBad peptide displacement, 1 h; 14-3-3 protein zeta/delta (Bos taurus), P63103; actives 0.71% (n = 220,000); inhibition, % at 21.7 µM;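 active means inhibition above about 70%, limit read from the data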
ROMK mod: ROMK potassium channel modulators, primary screen, cell-based, thallium flux, MLSMR library | ATP-sensitive inward rectifier potassium channel 1 (Homo sapiens), P48048 | Tet-inducible ROMK, thallium flux fluorescence; actives lie on both sides | B-score at 10 µM | actives 2% (n = 130,000) | AID 1918, 2009;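 active means signal ratio slope over the read window, or its plate-corrected B-score, at least 3 SD from the plate mean, either direction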;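 further: B-score of the F/F0 ratio slope over 7 to 12 s after thallium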
Target sequence (P48048 whole entry, looked up): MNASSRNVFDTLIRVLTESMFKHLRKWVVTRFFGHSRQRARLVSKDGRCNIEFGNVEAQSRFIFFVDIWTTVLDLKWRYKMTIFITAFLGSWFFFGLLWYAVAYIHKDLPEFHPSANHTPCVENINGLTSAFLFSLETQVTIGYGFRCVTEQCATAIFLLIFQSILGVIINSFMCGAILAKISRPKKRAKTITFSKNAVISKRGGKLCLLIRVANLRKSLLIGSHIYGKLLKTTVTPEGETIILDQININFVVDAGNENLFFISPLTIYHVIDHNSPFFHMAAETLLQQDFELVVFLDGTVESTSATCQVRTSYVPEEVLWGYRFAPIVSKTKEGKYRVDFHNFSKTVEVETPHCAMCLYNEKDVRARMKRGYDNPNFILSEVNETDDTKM
KCC2 sec1: KCC2 modulators in sodium-free buffer, confirmation, cell-based, HEK293 KCC2, thallium flux, secondary assay; shares compounds with Cl transport mod; FluoZin2 fluorescence; hits give high values; normalised thallium flux (F/F0 slope) at 10 µM; actives 15% (n = 3,700);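 active means thallium flux slope above the same plate's solvent-only control mean plus 3 SD; inconclusive means the two replicate wells disagree; inactive means no significant difference from solvent-only control wells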
KCC2 bumet counter: thallium flux persisting under bumetanide in KCC2 cells, confirmation, counter-screen for KCC2 modulator project, cell-based, HEK293 KCC2, FluoZin2, secondary assay 3. shares compounds with Cl transport mod. HEK293-KCC2 + bumetanide/ouabain; hits give high values. normalized thallium flux at 10 µM. actives 49% (n = 3,700). AID 1714, 2009;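 active means thallium entry rate above the same plate's blocked-transporter control wells by more than 3 SD; inconclusive means the two repeat wells disagree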;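 further: raw slope of fluorescence over initial fluorescence between 10 and 20 s after thallium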
KCC2 sec2: KCC2 modulators without ouabain present, confirmation, cell-based, HEK293 KCC2, thallium flux, FluoZin2, secondary assay 2; thallium flux FluoZin2 fluorescence; actives lie on both sides; F/F0 rise rate, 10–20 s post-thallium; actives 23% (n = 3,700); AID 1715, 2009; normalized thallium flux at 10 µM; shares compounds with Cl transport mod;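 active means thallium flux slope more than 3 SD above or below the plate's solvent-only control mean, mostly below; inconclusive means the two repeat wells disagreed; inactive means no significant shift from solvent-only controls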
HEK293 Tl flux: thallium flux modulation in parental HEK cells, confirmation, counter-screen for KCC2 modulator project, cell-based, counterscreen 1. shares compounds with Cl transport mod. HEK293 parental cells, thallium flux FluoZin2, ouabain; baseline-ratio fluorescence slope, 10–20 s after thallium. thallium flux rate (normalised fluorescence) at 10 µM. actives 46% (n = 3,700). AID 1716, 2009;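 active means thallium flux rate significantly above the same plate's solvent-only control wells, beyond their mean plus 3 SD; inconclusive means the two replicate wells gave conflicting results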
KCC2 retest ouab: KCC2 inhibitors and activators, ouabain retest, confirmation, HEK-KCC2 cells; raw Tl+ flux slope (below DMSO = inhibition, above = activation) at 10 µM; shares compounds with Cl transport mod; actives 48% (n = 3,700); HEK293-KCC2, thallium flux FluoZin2 fluorescence; bidirectional: low = inhibitor, high = activator;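 active means thallium flux slope beyond 3 SD from same-plate DMSO control mean in most replicates, usually higher, sometimes lower; inconclusive means repeat tests gave conflicting results; inactive means no significant difference from controls in most replicates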;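 further: slope of initial-normalized fluorescence between seconds 10 and 20 after thallium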
HEK293 Tl flux2: native HEK Tl+ uptake effects, second counter-screen – HEK cells, counterscreen 2, counter-screen for KCC2 modulator project, confirmation; shares compounds with Cl transport mod; HEK293 parental, thallium flux FluoZin-2 fluorescence slope; actives 33% (n = 3,700); thallium flux slope at 10 µM;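 active means thallium flux slope above the same plate's solvent-control mean plus 3 SD in both duplicate wells; inconclusive means duplicate wells that disagreed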;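 further: run without ouabain in cells lacking the KCC2 cotransporter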
Large screens that a line does not name were inactive (follow-up assays come after a bar, where shown). Most compounds without a hit are left out; they make up all but 5.8% or so of the library.

O=C(CSc1ccc(-c2ccccc2)nn1)N1CCCc2ccccc21	Cl transport mod -4.7 (no result: ROMK mod) | KCC2 sec1 inactive | KCC2 bumet counter inactive | KCC2 sec2 0.021 | HEK293 Tl flux inactive | KCC2 retest ouab inconclusive | HEK293 Tl flux2 inactive
O=C(CSc1nnc(-c2ccncc2)o1)c1ccc2c(c1)OCCO2	none
C/C(=N\NC(=O)CNc1cccc(C(F)(F)F)c1)c1cccc(Br)c1	Cl transport mod 5.45 (no result: ROMK mod) | KCC2 sec1 inactive | KCC2 bumet counter inactive | KCC2 sec2 inactive | HEK293 Tl flux inactive | KCC2 retest ouab inactive | HEK293 Tl flux2 inactive
COCCN(C(=O)CSc1nnc(-c2cccc(OC)c2)n1C)c1c(N)n(Cc2ccccc2)c(=O)[nH]c1=O	none
CC(C(=O)O)n1cc(Cl)cn1 (stereo unspecified)	none
Cc1oc(-c2ccccc2Cl)nc1CN1CCCN(C(=O)c2ccco2)CC1	none (no result: Cl transport mod)
Cc1cccc(OCC(=O)NC(Cc2c[nH]c3ccccc23)C(=O)O)c1C (stereo unspecified)	none
O=CN(c1ccccc1)c1ccc2ccccc2c1	none (no result: Cl transport mod, ROMK mod)
CCCCC(CCC(=O)O)(C(=O)OCC)c1csc(Nc2ccccc2)n1 (stereo unspecified)	Cl transport mod -3.9 | KCC2 sec1 inactive | KCC2 bumet counter inactive | KCC2 sec2 inactive | HEK293 Tl flux inactive | KCC2 retest ouab 0.017 | HEK293 Tl flux2 inactive
COc1ccc(Oc2c(Cl)cnn(-c3ccc(F)cc3)c2=O)cc1	Cl transport mod -3.1 (no result: ROMK mod) | KCC2 sec1 inactive | KCC2 bumet counter inconclusive | KCC2 sec2 inactive | HEK293 Tl flux inactive | KCC2 retest ouab 0.017 | HEK293 Tl flux2 inactive
COc1cc(/C=C2\SC(=S)N(NS(=O)(=O)c3ccc(C)cc3)C2=O)cc(OC)c1OC	Cl transport mod 7.8 (no result: WT yeast gro inh, ROMK mod) | KCC2 sec1 inactive | KCC2 bumet counter 0.022 | KCC2 sec2 inactive | HEK293 Tl flux 0.014 | KCC2 retest ouab inactive | HEK293 Tl flux2 inactive
COc1cccc2cc(-c3nnc(SCC(=O)Nc4nc(C)cs4)n3C)oc12	Cl transport mod -3 | KCC2 sec1 inactive | KCC2 bumet counter inactive | KCC2 sec2 inactive | HEK293 Tl flux inactive | KCC2 retest ouab inactive | HEK293 Tl flux2 inactive
CCN(CC(=O)NC(C)(C)C)C(=O)COc1c(Cl)cc(Cl)c2ccc(C)nc12	Cl transport mod 88 (no result: WT yeast gro inh, ROMK mod) | KCC2 sec1 0.02 | KCC2 bumet counter 0.11 | KCC2 sec2 inactive | HEK293 Tl flux inconclusive | KCC2 retest ouab 0.09 | HEK293 Tl flux2 inconclusive
CS(=O)(=O)N1CCN(c2ccccc2NC(=S)NC(=O)c2cccs2)CC1	none
CCn1c(-c2sc(-c3ccccc3)nc2C)n[nH]c1=S	Cl transport mod 3.9 | KCC2 sec1 inactive | KCC2 bumet counter 0.013 | KCC2 sec2 inactive | HEK293 Tl flux 0.014 | KCC2 retest ouab inconclusive | HEK293 Tl flux2 0.017
CC(=O)Cc1nsc(NC(=O)c2ccc(-c3ccc(Cl)cc3Cl)o2)n1	none (no result: Cl transport mod, ROMK mod)
Cc1ccc(OCc2n[nH]c(=S)n2-c2ccccc2)cc1C	Cl transport mod 47, WT yeast gro inh 67 | KCC2 sec1 inactive | KCC2 bumet counter 0.069 | KCC2 sec2 0.043 | HEK293 Tl flux 0.02 | KCC2 retest ouab 0.049 | HEK293 Tl flux2 0.024
Cc1ccc(C(=O)NC(=S)Nc2c(C)ccc3nsnc23)cc1	Cl transport mod 8.7 | KCC2 sec1 inactive | KCC2 bumet counter 0.057 | KCC2 sec2 inactive | HEK293 Tl flux 0.023 | KCC2 retest ouab 0.045 | HEK293 Tl flux2 0.013
COCCNc1c(-c2cc3ccc(C)c(C)c3[nH]c2=O)nc2ccccn12	none
O=C(/C=C/c1ccccc1)c1ccc2c(c1)OCO2	none (no result: WT yeast gro inh)
O=C(COC(=O)c1cccnc1Cl)Nc1nc(-c2ccccc2)cs1	Cl transport mod -5.3 (no result: ROMK mod) | KCC2 sec1 0.0056 | KCC2 bumet counter inactive | KCC2 sec2 inactive | HEK293 Tl flux inactive | KCC2 retest ouab 0.041 | HEK293 Tl flux2 inactive
Nc1ncnc(Oc2cccc3cccnc23)c1[N+](=O)[O-]	none
C/C(=N\NC(=O)c1cccnc1)c1cc2ccccc2o1	Cl transport mod 8.5 | KCC2 sec1 inactive | KCC2 bumet counter 0.027 | KCC2 sec2 inactive | HEK293 Tl flux 0.012 | KCC2 retest ouab inconclusive | HEK293 Tl flux2 inconclusive
COc1cc(/C=C2\SC(=S)N(NS(=O)(=O)c3ccc(C)cc3)C2=O)ccc1O	Cl transport mod -4.9 (no result: WT yeast gro inh, ROMK mod) | KCC2 sec1 inactive | KCC2 bumet counter -0.0052 | KCC2 sec2 0.018 | HEK293 Tl flux 0.0044 | KCC2 retest ouab 0.0057 | HEK293 Tl flux2 inconclusive
CCC(=O)Nc1nnc(SCc2ccccc2F)s1	none (no result: ROMK mod)
Cn1c(=O)c2c(nc(CN3CCN(C(c4ccccc4)c4ccccc4)CC3)n2CC(N)=O)n(C)c1=O	Cl transport mod -2.6 | KCC2 sec1 inactive | KCC2 bumet counter inactive | KCC2 sec2 inactive | HEK293 Tl flux inactive | KCC2 retest ouab inactive | HEK293 Tl flux2 inconclusive
O=C(Nc1cc([N+](=O)[O-])ccc1Cl)c1ccc2c(c1)OCO2	none
